Screening data (PubChem BioAssay)
The list is not random: actives were taken first. Their share in the collection is about 6.3%.
MT1-MMP txn act – MT1-MMP promoter transcription activation. HT1080 MT1-MMP promoter luciferase reporter, luminescence, overnight; active compounds read high. activation factor at 10 µM. actives 0.16% (n = 86,000). AID 750;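 active = activation factor of at least 2 for MT1-MMP transcription at 10 µM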
RORA act – activates the human nuclear receptor RORA | P35398 | CHO-K1 Gal4-RORA LBD luciferase reporter, luminescence; percent increase over mock-subtracted basal signal | activation, % at 10 µM | actives 1.5% (n = 65,000);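 active = activation above the mean of all tested compounds plus 3 SD, cut at about 49% in these data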;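 also: 0% = DMSO-treated RORA cells and 100% = added signal equal to DMSO minus mock-transfected cells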
M1 antag – antagonists of rat M1 muscarinic receptor | actives 3.4% (n = 64,000) | B-score at 10 µM | AID 628 | CHO-M1 cells, Fluo-4 calcium, ACh EC80 antagonist mode; active compounds read low | P08482;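 active = calcium fluorescence response, raw or row-and-column corrected B-score, differing from the plate sample mean either way at a set confidence level, mostly lower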
Target sequence (P08482 whole entry, looked up): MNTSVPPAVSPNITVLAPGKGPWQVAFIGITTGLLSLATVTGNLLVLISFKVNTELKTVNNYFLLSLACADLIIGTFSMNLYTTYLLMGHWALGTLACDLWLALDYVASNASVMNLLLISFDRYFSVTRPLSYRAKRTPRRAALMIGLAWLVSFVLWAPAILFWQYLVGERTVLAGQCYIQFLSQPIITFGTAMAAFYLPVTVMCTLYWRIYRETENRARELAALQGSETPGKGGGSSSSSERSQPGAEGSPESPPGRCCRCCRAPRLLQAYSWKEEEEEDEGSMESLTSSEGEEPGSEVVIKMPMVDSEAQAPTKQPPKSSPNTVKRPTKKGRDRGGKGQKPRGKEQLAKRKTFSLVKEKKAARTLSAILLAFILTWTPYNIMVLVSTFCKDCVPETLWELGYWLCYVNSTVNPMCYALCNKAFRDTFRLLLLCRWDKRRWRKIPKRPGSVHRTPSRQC
M1 agonist – activates the M1 muscarinic receptor; CHO-M1 cells, Fluo-4 calcium fluorescence, agonist mode; active compounds read high; B-score at 10 µM; actives 3% (n = 64,000);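 active = fluorescence rise, raw or as B-score row- and column-corrected plate score, outside the 99.7% band of its plate's samples, either direction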
SF-1 act – activators of human nuclear receptor SF-1. actives 1.9% (n = 65,000). CHO-K1 Gal4-SF-1 LBD luciferase reporter; % increase over DMSO SF-1-specific signal. Q13285. activation, % at 10 µM;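 active = activation above the mean activation of all tested compounds plus 3 SD, cut at about 50% in these data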
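Assay system: CHO-K1 cells co-transfected with Gal4 DBD–human SF-1 LBD, 5xGal4 luciferase reporter / Input: 4,000 cells per well / Incubation: 20 h compound exposure at 37 °C after 1 h cell settling / Detection: SteadyLite luciferase luminescence / Control set: DMSO negative control and −SF1 background wells / Replication: one test per compound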
M1 ag confirm – rat M1 muscarinic agonism, confirmation; shares compounds with M1 agonist; CHO-M1 cells, Fluo-4 calcium fluorescence, agonist mode; actives lie on both sides; fluorescence change (max-min) at 10 µM; actives 19% (n = 1,700);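 active = fluorescence change differs from the solvent-only DMSO control mean at a set confidence level in both duplicate runs; inconclusive = differs from solvent-only control mean in just one of two runs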;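 also: an EC20 dose of acetylcholine follows compound addition during the same imaging run; raw fluorescence intensity difference in instrument units with no normalization to controls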
M4 agonist ctr – rat M4 muscarinic agonism, M1 counter-screen | shares compounds with M1 agonist | CHO M4/Gqi5 cells, Fluo-4 calcium fluorescence, agonist mode; actives lie on both sides | fluorescence change (max-min) at 10 µM | actives 9% (n = 1,700) | AID 1741;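 active = fluorescence change differing from the plate's solvent-only control wells at 99.7% confidence in both duplicates, whether higher or lower; inconclusive = differs from solvent controls in only one of two duplicates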
An asterisk follows results filed as active; ? = inconclusive; nt = not tested or not shown.

SMILES	MT1-MMP txn act	RORA act	M1 antag	M1 agonist	SF-1 act	M1 ag confirm	M4 agonist ctr
CC(=O)c1cc(C(c2csc(C(C)=O)c2)c2csc(C(C)=O)c2)cs1	1	nt	nt	nt	nt	nt	nt
CC(=O)c1ccc(NC(=O)Nc2ccc(Cl)cc2)cc1	1.6	nt	nt	nt	nt	nt	nt
O=C(Cn1cnc2c(nnn2-c2ccc(F)cc2)c1=O)N1CCCc2ccccc21	1.1	29	0.44	-3.2*	25	16	-41
Cc1cc(C)c(NC(=O)C2CCCN2CCO)c(C)c1 (configuration not stated)	1	27	0.22	2*	-2	1.8	-8.9
O=C(c1ccccc1)N(Cc1ccc2c(c1)OCO2)Cc1nc2ccccc2c(=O)[nH]1	1.1	-14	-0.27	2.7*	-5	?	-83
O=C(CSc1ccc2nnc(-c3ccccn3)n2n1)N1CCN(c2ccccc2)CC1	nt	-5	-0.58	3.3*	8	-8.5	?
CCOc1ccccc1-n1nnnc1SCC(=O)NC(=O)NCc1ccco1	1.1	-7	-0.26	3.3*	4	-6.2	-30
Cc1noc(C)c1S(=O)(=O)Nc1ccc(C(=O)N2CCc3ccccc3C2)cc1	1.1	-15	-0.013	-0.41	0	nt	nt
CCOC(=O)N1CCC(NC(=O)c2cccc3c2C(=O)N(c2ccc(OC)cc2)C3)CC1	1	9	0.11	2.5*	12	?	-82
C=CCN(CC=C)S(=O)(=O)c1ccc2nc(NC(=O)C(C)C)sc2c1	0.6	60*	-2.4*	8.5*	20	?	-29
O=C(NCC1CCCO1)c1ccccc1-c1nc(-c2ccccc2)no1 (configuration not stated)	1.6	-15	0.1	2.4*	21	-15	?
O=C(Oc1ccc(Cl)cc1)N1CCCCC1	1.7	30	-0.6	0.57	19	nt	nt
Cc1cc(N2CCCCCC2)nc(-c2ccccc2O)n1	1.1	6	0.19	0.21	6	nt	nt
CNC(=O)C1(C)C=CC2(CCCCC2)N1C(=O)OC (configuration not stated)	1.2	nt	nt	nt	nt	nt	nt
Clc1ccc2c(c1)CNc1c(ncnc1N1CCOCC1)O2	0.9	-8	-2*	2.7*	-1	?	-74
COc1cc(C(=O)Nc2ccc3c(c2)OCCO3)ccc1OC(C)C	1.4	45	0.73	3.7*	54*	-25	-40
O=C(O)Cn1c(CC(=O)N2CCCC2)nc2ccccc21	1	-4	-0.021	-0.32	-12	nt	nt
COc1ccc(OC)c(N(CC(=O)Nc2ccc3c(c2)OCO3)S(=O)(=O)c2ccccc2)c1	1	7	0.5	2.8*	0	?	?
CCOc1ccc(C(=O)Nc2ccc(N3CCCC3)cc2)cc1	1	15	-0.31	-0.19	20	nt	nt
COc1cccc(/C=N/n2c(C)nc3ccccc3c2=O)c1O	1.2	2	-0.5	1.6	-2	nt	nt
Cc1c(N=CC=Nc2c(C)n(C)n(-c3ccccc3)c2=O)c(=O)n(-c2ccccc2)n1C	1.1	-1	nt	nt	-10	nt	nt
CC(C)Sc1nc2ccccc2n1CC(=O)NCc1ccc2c(c1)OCO2	1.2	nt	nt	nt	nt	nt	nt
COc1cc(NC(=O)c2ccco2)c(OC)cc1NC(=O)c1cc(OC)c(OC)c(OC)c1	1.1	5	-0.068	11*	-1	-32*	-63
CCOC(=O)C1CCCN(c2c(NCCc3ccc(S(N)(=O)=O)cc3)c(=O)c2=O)C1 (configuration not stated)	1.1	-6	-1.2	2.3*	-7	-11	-14
COc1ccc2nc(Nc3nc(CSc4nnnn4-c4ccccc4)cc(=O)[nH]3)nc(C)c2c1	0.8	nt	nt	nt	nt	nt	nt
SMILES	MT1-MMP txn act	RORA act	M1 antag	M1 agonist	SF-1 act	M1 ag confirm	M4 agonist ctr
O=C(CCNS(=O)(=O)c1cccc2nsnc12)Nc1ccc2c(c1)OCCO2	nt	-31	-0.14	-0.0029	-16	nt	nt
CCN1CCCC1CN=Cc1c(O)n(-c2ccccc2)c(=O)c2ccccc12 (configuration not stated)	1.2	-15	0.19	5.7*	-4	5.3	-72
Cc1cc(N2CCN(S(=O)(=O)c3ccc(Cl)cc3)CC2)c2ccccc2n1	nt	nt	-7.4*	5.2*	nt	-10	-16
Cc1sc(NC(=O)CSc2nnc(COc3ccccc3)n2C)c(C#N)c1C	1	-2	-0.17	2.4*	-4	?	-51
CCCCC(=O)Nc1ccc(C(=O)Nc2cccnc2)cc1	1.2	nt	nt	nt	nt	nt	nt
c1ccc(Cc2nnc3sc(-c4ccc5c(c4)OCO5)nn23)cc1	1.1	-2	0.047	0.75	20	nt	nt
N=c1c(C(=O)NCc2ccc(F)cc2)cc2c(=O)n3ccccc3nc2n1CC1CCCO1 (configuration not stated)	1.3	-14	-0.97	3.7*	11	90*	?
COc1ccc(-c2nc(=S)[nH][nH]2)cc1	1.1	5	0.13	0.19	13	nt	nt
O=C(NCc1cccnc1)C1c2ccccc2C(=O)N1Cc1ccco1 (configuration not stated)	1	-3	0.02	11*	5	-16	-19
COc1ccc(C(=O)Nc2ccccc2C(=O)NCc2ccco2)cc1OC	1.1	-9	-0.87	6.6*	7	-2.9	-25
CCCc1cc(=O)oc2cc3occ(C)c3cc12	1.2	6	-1.1	2.7*	-16	-26	?
CC(=O)N1C(=O)C(=C2C=C(C)OC(C)=C2)c2ccccc21	1.1	2	-0.84	28*	-9	?	52
Cc1cccc2cc(C(c3nnnn3Cc3ccccc3)N3CCN(C)CC3)c(=O)[nH]c12 (configuration not stated)	1.1	-12	-0.045	-0.11	-4	nt	nt
O=C(Cc1cccs1)N1CCN(c2ccc(F)cc2)CC1	1.2	nt	nt	nt	nt	nt	nt
Cc1nc(S(=O)(=O)N2CCOCC2)c(C#N)c(C)c1Cl	1.1	-4	0.31	-0.07	-19	nt	nt
CN1CCN(S(=O)(=O)c2ccc(NC(=O)c3ccc(Br)s3)cc2)CC1	1.1	3	-1.2	-0.39	17	nt	nt
CC(C)n1c(NCCc2ccccc2)nc2c1c(=O)n(C)c(=O)n2C	0.9	nt	nt	nt	nt	nt	nt
CC1CCC(NC(=O)c2cc3c(=O)n(C)c4ccccc4c3n2C)CC1 (configuration not stated)	1.2	41	-0.19	3.7*	32	-7.6	-17
Cc1ccc2occ(C(c3nnnn3C3CCCC3)N3CCN(C(=O)c4ccco4)CC3)c(=O)c2c1 (configuration not stated)	1.1	7	-2	2.7*	-18	?	?
